From ChEMBL document CHEMBL1799920, “Total synthesis and pharmacological characterization of solomonsterol A, a potent marine pregnane-X-receptor agonist endowed with anti-inflammatory activity” (J Med Chem, 2011)
The source made the active and inactive calls.

Assays:
Format in all cases: functional, organism-based
Design in all cases: dose 10 mg/kg
Settings in all cases: C57Bl/6
Mus musculus [1] = test: Antiinflammatory activity against trinitrobenzenesulfonic acid-induced colitis in human PXR expressing transgenic C57/BL6 mouse assessed as decrease in thickness of colon at 10 mg/kg, ip qd administered 3 days before TNBS challenge measured after 7 days
In short: (§1)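 Male hPXR mice (human PXR on mouse PXR-null background). Fasted 16 h and lightly anaesthetised with ketamine/xylazine, then given TNBS 0.5 mg/mouse in 50% ethanol intrarectally in 150 μL. Drug was dissolved in DMSO, diluted in 1% methylcellulose and given i.p. once daily for 3 days before TNBS. Vehicle controls received methylcellulose. Mice were sacrificed 4 days after TNBS; n = 6–7 per group.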

Mus musculus [2] = test: Antiinflammatory activity against trinitrobenzenesulfonic acid-induced colitis in human PXR expressing transgenic C57/BL6 mouse assessed as decrease in evidence of mucosal hemorrhage in colon at 10 mg/kg, ip qd administered 3 days before TNBS challenge measured after 7 days; in short: as §1
Mus musculus [3] = test: Antiinflammatory activity against trinitrobenzenesulfonic acid-induced colitis in human PXR expressing transgenic C57/BL6 mouse assessed as decrease in appearance of epithelial erosions in colon at 10 mg/kg, ip qd administered 3 days before TNBS challenge measured after 7 days by haematoxylin/eosin staining; in short: as §1
Mus musculus [4] = test: Antiinflammatory activity against trinitrobenzenesulfonic acid-induced colitis in human PXR expressing transgenic C57/BL6 mouse assessed as decrease in TNF-alpha protein level in colon at 10 mg/kg, ip qd after 5 days by ELISA; in short: as §1
Mus musculus [5] = test: Antiinflammatory activity against trinitrobenzenesulfonic acid-induced colitis in human PXR expressing transgenic C57/BL6 mouse assessed as decrease in presence of indurations in colon at 10 mg/kg, ip administered on day 1 after TNBS challenge measured after 5 days
In short: (§2)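 Therapeutic protocol in male hPXR mice. Colitis was induced with intrarectal TNBS 0.5 mg/mouse in 50% ethanol after a 16 h fast and light ketamine/xylazine anaesthesia. Drug at 10 mg/kg was given once daily from day 1 after TNBS. Mice were sacrificed 5 days after TNBS; n = 4–6 per group.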

Mus musculus [6] = test: Antiinflammatory activity against trinitrobenzenesulfonic acid-induced colitis in human PXR expressing transgenic C57/BL6 mouse assessed as decrease in edema of colon at 10 mg/kg, ip administered on day 1 after TNBS challenge measured after 5 days; in short: as §2
Mus musculus [7] = test: Antiinflammatory activity against trinitrobenzenesulfonic acid-induced colitis in human PXR expressing transgenic C57/BL6 mouse assessed as decrease in thickness of colon at 10 mg/kg, ip administered on day 1 after TNBS challenge measured after 5 days; in short: as §2
Mus musculus [8] = test: Antiinflammatory activity against trinitrobenzenesulfonic acid-induced colitis in human PXR expressing transgenic C57/BL6 mouse assessed as decrease in evidence of mucosal hemorrhage in colon at 10 mg/kg, ip administered on day 1 after TNBS challenge measured after 5 days; in short: as §2
Mus musculus [9] = test: Antiinflammatory activity against trinitrobenzenesulfonic acid-induced colitis in human PXR expressing transgenic C57/BL6 mouse assessed as decrease in leukocyte infiltration in colon at 10 mg/kg, ip administered on day 1 after TNBS challenge measured after 5 days by microscopically; in short: as §2
Mus musculus [10] = test: Antiinflammatory activity against trinitrobenzenesulfonic acid-induced colitis in human PXR expressing transgenic C57/BL6 mouse assessed as decrease in weight loss at 10 mg/kg, po qd administered 3 days before TNBS challenge measured after 7 days
In short: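 Clinical read-outs in hPXR mice with TNBS colitis (0.5 mg/mouse intrarectally in 50% ethanol after a 16 h fast). Oral dosing at 10 mg/kg once daily (DMSO diluted in 1% methylcellulose) started 3 days before TNBS. Diarrhea was scored and body weight recorded, weight expressed as delta percentage versus the day before TNBS; sacrifice was 4 days after TNBS. n = 6–7.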

Mus musculus [11] = test: Antiinflammatory activity against trinitrobenzenesulfonic acid-induced colitis in human PXR expressing transgenic C57/BL6 mouse assessed as decrease in edema of colon at 10 mg/kg, po qd administered 3 days before TNBS challenge measured after 7 days
In short: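 hPXR male mice were fasted 16 h and given TNBS intrarectally (0.5 mg/mouse in 50% ethanol). Oral 10 mg/kg once daily (DMSO stock diluted in 1% methylcellulose) began 3 days before TNBS; vehicle controls received 1% methylcellulose. Four days after TNBS, colon macroscopic appearance was graded blind for induration, edema, thickness and mucosal hemorrhage. n = 6–7.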

Mus musculus [12] = test: Antiinflammatory activity against trinitrobenzenesulfonic acid-induced colitis in human PXR expressing transgenic C57/BL6 mouse assessed as decrease in microscopic colon damage at 10 mg/kg, po qd administered 3 days before TNBS challenge measured after 7 days
In short: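 Microscopic colon damage in the prophylactic TNBS model in hPXR mice: oral 10 mg/kg daily, in DMSO/1% methylcellulose, from 3 days before intrarectal TNBS (0.5 mg/mouse in 50% ethanol). Colons were collected at day 4 post-TNBS, formalin-fixed, paraffin-embedded and H&E-stained, then graded blind on a 0–4 scale (leukocyte infiltration, vascular density, wall thickening, goblet cell loss). n = 6–7.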

Mus musculus [13] = test: Antiinflammatory activity against trinitrobenzenesulfonic acid-induced colitis in human PXR expressing transgenic C57/BL6 mouse assessed as decrease in colonic myeloperoxidase activity at 10 mg/kg, po qd after 5 days using trimethylbenzidine as substrate by spectrophotometry
In short: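 Colon myeloperoxidase from TNBS-colitic hPXR mice given oral 10 mg/kg daily. Colon was lysed in T-PER and minced, then centrifuged at 10,000g for 15 min at 4 °C. After two freeze/thaw cycles, MPO in the homogenate was measured spectrophotometrically with TMB substrate and normalized to protein. Mean ± SE, 6–7 mice/group.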

Mus musculus [14] = test: Antiinflammatory activity against trinitrobenzenesulfonic acid-induced colitis in human PXR expressing transgenic C57/BL6 mouse assessed as decrease in MIP-1alpha protein level in colon at 10 mg/kg, po qd after 5 days

Measured: Activity

C[C@H](CCCOS(=O)(=O)O)[C@H]1CC[C@H]2[C@@H]3CC[C@H]4C[C@H](OS(=O)(=O)O)[C@@H](OS(=O)(=O)O)C[C@]4(C)[C@H]3CC[C@]12C [SOLOMONSTEROL A]
not listed: Mus musculus [10] | Mus musculus [11] | Mus musculus [12] | Mus musculus [13] | Mus musculus [14]
active: all other assays above

CO[C@H]1/C=C/O[C@@]2(C)Oc3c(C)c(O)c4c(O)c(c5c(nc6cc(C)ccn65)c4c3C2=O)NC(=O)/C(C)=C\C=C\[C@H](C)[C@H](O)[C@@H](C)[C@@H](O)[C@@H](C)[C@H](OC(C)=O)[C@@H]1C [RIFAXIMIN]
active: Mus musculus [10] | Mus musculus [11] | Mus musculus [12] | Mus musculus [13] | Mus musculus [14]
